Drawing on ChEMBL document CHEMBL3862037 (J Med Chem, 2016), this text covers Ki, Ratio Ki and Stability for 29 compounds.

Data set [1] deals with Sodium-dependent dopamine transporter (Rattus norvegicus, UniProt P23977). Briefly: Displacement of [3H]WIN35,428 from DAT in Sprague-Dawley rat brain membranes incubated for 120 mins by radioligand binding assay. It is filed as cell membranes, Membrane. (In a radioligand displacement assay an active substance lowers the binding of a labelled ligand.)
Data set [2] addresses Sodium-dependent serotonin transporter (Rattus norvegicus, UniProt P31652). The data set is described as follows: Displacement of [3H]citalopram from SERT in Sprague-Dawley rat brain stem membranes incubated for 60 mins by radioligand binding assay. Format: tissue-based.
For data set [3], the species on record is Rattus norvegicus. Briefly: Selectivity index, ratio of Ki for NET in Sprague-Dawley rat frontal cortex membranes to Ki for DAT in Sprague-Dawley rat brain membranes. Format: cell membranes.
Data set [4] is filed under the species Rattus norvegicus. The data set is described as follows: Selectivity index, ratio of Ki for SERT in Sprague-Dawley rat brain stem membranes to Ki for DAT in Sprague-Dawley rat brain membranes. It is filed as cell membranes.
Data set [5] can be described thus: Stability in mouse liver microsomes assessed as compound degradation at 10 uM in presence of NADPH regenerating system measured < 30 mins mins by LC/MS/MS method. It is filed as ADME. To be noted: 0.5 h. In a few lines: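 Mouse liver microsomes (0.5 mg/mL) in 100 mM potassium phosphate pH 7.4 with NADPH regenerating system. Compound at 10 µM final; testosterone as positive control. Parent compound loss followed over time by LC/MS/MS on a C18 column with formic acid/acetonitrile gradient.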
(Liver microsomes are vesicles of endoplasmic reticulum, rich in cytochrome P450 enzymes.)

Data set [6] in a line: Displacement of [3H]nisoxetine from NET in Sprague-Dawley rat frontal cortex membranes incubated for 180 mins by radioligand binding assay. On the set-up: species or system Membrane.

By Ki is commonly meant a dissociation constant, usually derived from enzyme kinetics or from competition with a known ligand. The low end stands for a stronger hold on the target, the high end for a looser hold on the target.

Molecules are shown by their SMILES.

Sodium-dependent serotonin transporter, sequence (P31652 whole entry): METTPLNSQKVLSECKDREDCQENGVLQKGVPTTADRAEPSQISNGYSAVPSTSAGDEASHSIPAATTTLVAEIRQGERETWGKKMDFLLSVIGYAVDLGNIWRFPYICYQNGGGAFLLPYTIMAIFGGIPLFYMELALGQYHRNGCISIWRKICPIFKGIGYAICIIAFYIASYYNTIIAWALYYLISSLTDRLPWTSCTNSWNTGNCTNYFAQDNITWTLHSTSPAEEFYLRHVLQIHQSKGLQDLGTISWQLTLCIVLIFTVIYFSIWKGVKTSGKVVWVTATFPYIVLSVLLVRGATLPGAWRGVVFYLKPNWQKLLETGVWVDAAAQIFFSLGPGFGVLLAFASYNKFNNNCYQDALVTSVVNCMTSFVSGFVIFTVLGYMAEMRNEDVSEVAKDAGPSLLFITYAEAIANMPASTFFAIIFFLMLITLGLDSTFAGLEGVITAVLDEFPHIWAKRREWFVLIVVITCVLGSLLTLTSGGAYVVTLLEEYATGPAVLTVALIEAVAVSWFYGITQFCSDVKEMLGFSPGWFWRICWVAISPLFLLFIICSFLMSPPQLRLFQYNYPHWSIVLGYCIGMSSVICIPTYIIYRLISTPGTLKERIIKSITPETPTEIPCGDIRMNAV
Sodium-dependent dopamine transporter, sequence (P23977 whole entry): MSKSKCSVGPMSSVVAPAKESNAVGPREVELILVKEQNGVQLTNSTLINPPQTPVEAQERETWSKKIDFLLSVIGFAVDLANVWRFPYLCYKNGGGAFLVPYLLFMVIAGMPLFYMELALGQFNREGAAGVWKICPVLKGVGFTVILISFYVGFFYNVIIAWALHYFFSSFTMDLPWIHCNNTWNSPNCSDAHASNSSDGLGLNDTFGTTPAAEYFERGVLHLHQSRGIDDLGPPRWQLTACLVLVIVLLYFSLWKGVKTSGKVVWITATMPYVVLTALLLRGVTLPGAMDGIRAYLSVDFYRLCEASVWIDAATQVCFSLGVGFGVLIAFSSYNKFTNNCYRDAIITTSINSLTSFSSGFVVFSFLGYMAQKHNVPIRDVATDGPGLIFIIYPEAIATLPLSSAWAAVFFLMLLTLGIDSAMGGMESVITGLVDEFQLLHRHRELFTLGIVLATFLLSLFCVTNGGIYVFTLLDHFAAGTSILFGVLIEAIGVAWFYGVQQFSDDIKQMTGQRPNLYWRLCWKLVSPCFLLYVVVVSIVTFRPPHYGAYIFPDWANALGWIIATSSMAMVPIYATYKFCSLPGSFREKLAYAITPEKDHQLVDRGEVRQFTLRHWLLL

As to `CCCN1CCN(C(=O)C[S+]([O-])C(c2ccc(F)cc2)c2ccc(F)cc2)CC1` (stereo not drawn), the inhibition constant Ki in data set [1] amounted to 279 nM; in data set [2], 14.5 µM. In addition, the Ratio Ki in the data set listed under Rattus norvegicus [3] and in the data set listed under Rattus norvegicus [4] was over 100 throughout.
With `O=C(CSC(c1ccc(F)cc1)c1ccc(F)cc1)N1CCN(Cc2ccc(Cl)cc2)CC1`, the Ki is 58.7 nM in data set [1] and 2.2 µM in data set [2]. The Ratio Ki in the data set filed under Rattus norvegicus [3] and in the data set filed under Rattus norvegicus [4] was over 100 each time.
For `CC(O)CN1CCN(C(=O)C[S+]([O-])C(c2ccc(F)cc2)c2ccc(F)cc2)CC1` (stereo not drawn), the inhibitory constant (Ki) in data set [1] was 752 nM; in data set [2], 32.8 µM. The Ratio Ki in the data set filed under Rattus norvegicus [3] and in the data set listed under Rattus norvegicus [4] was over 100 throughout.
With `[O-][S+](CCN1CCN(CC(O)Cc2ccccc2)CC1)C(c1ccccc1)c1ccccc1` (stereo not drawn), the Ratio Ki in the data set filed under Rattus norvegicus [3] and in the data set filed under Rattus norvegicus [4] was over 100 each time. Besides, the Stability entry in data set [5] was “Unstable”.
On to `Fc1ccc(C(SCCN2CCN(CCCc3ccccc3)CC2)c2ccc(F)cc2)cc1`, for which the Ratio Ki in the data set listed under Rattus norvegicus [3] and in the data set listed under Rattus norvegicus [4] was over 100 each time.
As for `[O-][S+](CCN1CCN(Cc2ccc(F)cc2)CC1)C(c1ccc(F)cc1)c1ccc(F)cc1` (stereo not drawn), the Ki in data set [1] is 9.67 nM; in data set [6], over 50 µM; in data set [2], 8.52 µM. Also, the Ratio Ki in the data set filed under Rattus norvegicus [3] and in the data set filed under Rattus norvegicus [4] was over 100 in each case. The Stability entry in data set [5] is on record as “Unstable”.
On to `CCCN1CCN(C(=O)CSC(c2ccc(F)cc2)c2ccc(F)cc2)CC1`, for which the Ki was determined as 277 nM in data set [1] and 5.97 µM in data set [2]. Moreover, the Ratio Ki in the data set listed under Rattus norvegicus [3] and in the data set filed under Rattus norvegicus [4] was over 100 in each case.
With `[O-][S+](CCN1CCN(CCCc2ccccc2)CC1)C(c1ccccc1)c1ccccc1` (stereo not drawn), the affinity in data set [2] corresponds to a Ki of 7.36 µM. In addition, the Ratio Ki in the data set filed under Rattus norvegicus [3] and in the data set filed under Rattus norvegicus [4] was over 100 each time.
`Fc1ccc(C(SCCN2CCN(Cc3ccc(Cl)cc3)CC2)c2ccc(F)cc2)cc1`: the inhibition constant (Ki) in data set [1] is 19.3 nM; in data set [6], 7.41 µM; in data set [2] it was 0.905 µM. The Ratio Ki in the data set filed under Rattus norvegicus [3] and in the data set listed under Rattus norvegicus [4] was over 100 in each case.
As for `OC(Cc1ccccc1)CN1CCN(CCSC(c2ccc(F)cc2)c2ccc(F)cc2)CC1` (stereo not drawn), the Ratio Ki in the data set listed under Rattus norvegicus [3] and in the data set listed under Rattus norvegicus [4] was over 100 each time.
As to `[O-][S+](CCN1CCN(Cc2ccc(C(F)(F)F)cc2)CC1)C(c1ccc(F)cc1)c1ccc(F)cc1` (stereo not drawn), the inhibition constant (Ki) is 39.4 nM in data set [1], over 50 µM in data set [6] and 6.8 µM in data set [2]. Moreover, the Ratio Ki in the data set listed under Rattus norvegicus [3] and in the data set filed under Rattus norvegicus [4] was over 100 each time. For the same compound, the Stability result in data set [5] is reported as “Unstable”.
Regarding `CC(O)CN1CCN(CCSC(c2ccccc2)c2ccccc2)CC1` (stereo not drawn), the Ratio Ki in the data set listed under Rattus norvegicus [3] and in the data set listed under Rattus norvegicus [4] was over 100 throughout.
For `CC(O)CN1CCN(CCSC(c2cccc(Cl)c2)c2cccc(Cl)c2)CC1` (stereo not drawn), the inhibitory constant (Ki) in data set [1] worked out at 143 nM; in data set [6], 31.3 µM; in data set [2], 10.8 µM. Moreover, the Ratio Ki in the data set filed under Rattus norvegicus [3] and in the data set listed under Rattus norvegicus [4] was over 100 each time.
As to `Fc1ccc(C(SCCN2CCN(Cc3ccccc3)CC2)c2ccc(F)cc2)cc1`, the inhibition constant Ki in data set [1] worked out at 7.4 nM; in data set [6] it was 8.24 µM; in data set [2], 0.949 µM. The Ratio Ki in the data set listed under Rattus norvegicus [3] and in the data set filed under Rattus norvegicus [4] was over 100 in each case.
As to `O=C(C[S+]([O-])C(c1ccc(F)cc1)c1ccc(F)cc1)N1CCN(Cc2ccc(Cl)cc2)CC1` (stereo not drawn), the inhibition constant (Ki) in data set [1] was found to be 56.3 nM; in data set [6] it was 63.5 µM; in data set [2], 9.46 µM. Besides, the Ratio Ki in the data set filed under Rattus norvegicus [3] and in the data set filed under Rattus norvegicus [4] was over 100 in each case.
As for `CC(O)CN1CCN(C(=O)C[S+]([O-])C(c2cccc(Cl)c2)c2cccc(Cl)c2)CC1` (stereo not drawn), the Ki in data set [1] was 1380 nM; in data set [6], over 50 µM. Besides, the Ratio Ki in the data set listed under Rattus norvegicus [3] and in the data set listed under Rattus norvegicus [4] was over 100 in each case.
`O=C(C[S+]([O-])C(c1ccc(F)cc1)c1ccc(F)cc1)N1CCN(Cc2ccc(F)cc2)CC1` (stereo not drawn): the Ki in data set [1] amounted to 74.3 nM; in data set [2] it was 23.6 µM. The Ratio Ki in the data set listed under Rattus norvegicus [3] and in the data set listed under Rattus norvegicus [4] was over 100 each time. Further, in data set [5], the Stability entry is listed as “Unstable”.
For `CC(O)CN1CCN(C(=O)CSC(c2cccc(Cl)c2)c2cccc(Cl)c2)CC1` (stereo not drawn), the Ki in data set [1] is 915 nM; in data set [6], over 50 µM. The Ratio Ki in the data set listed under Rattus norvegicus [3] and in the data set listed under Rattus norvegicus [4] was over 100 throughout.
Turning to `[O-][S+](CCN1CCN(Cc2ccccc2)CC1)C(c1ccc(F)cc1)c1ccc(F)cc1` (stereo not drawn), the Ki was 27.2 nM in data set [1], 45.7 µM in data set [6] and 11.2 µM in data set [2]. Besides, the Ratio Ki in the data set filed under Rattus norvegicus [3] and in the data set filed under Rattus norvegicus [4] was over 100 in each case.
Turning to `[O-][S+](CCN1CCN(Cc2ccc(Cl)cc2)CC1)C(c1ccc(F)cc1)c1ccc(F)cc1` (stereo not drawn), the Ki in data set [1] is 7.62 nM; in data set [6] it was over 50 µM; in data set [2], 4.94 µM. Besides, the Ratio Ki in the data set listed under Rattus norvegicus [3] and in the data set listed under Rattus norvegicus [4] was over 100 throughout. In data set [5], the Stability result is “Unstable”.
On to `O=C(CSC(c1ccc(F)cc1)c1ccc(F)cc1)N1CCN(Cc2ccc(F)cc2)CC1`, for which the Ki in data set [1] amounted to 53.7 nM; in data set [2], 6.21 µM. The Ratio Ki in the data set filed under Rattus norvegicus [3] and in the data set listed under Rattus norvegicus [4] was over 100 throughout.
Take `Fc1ccc(CN2CCN(CCSC(c3ccc(F)cc3)c3ccc(F)cc3)CC2)cc1`: the inhibition constant Ki in data set [1] came out at 4.98 nM; in data set [6], 6.85 µM; in data set [2], 0.463 µM. The Ratio Ki in the data set listed under Rattus norvegicus [3] and in the data set listed under Rattus norvegicus [4] was over 100 in each case.
For the compound `O=C(C[S+]([O-])C(c1ccc(F)cc1)c1ccc(F)cc1)N1CCN(CCCc2ccccc2)CC1` (stereo not drawn), the Ki was 37.6 nM in data set [1], 12 µM in data set [6] and 1.32 µM in data set [2]. Moreover, the Ratio Ki in the data set listed under Rattus norvegicus [3] and in the data set filed under Rattus norvegicus [4] was over 100 in each case. Further, in data set [5], the Stability entry is given as “Unstable”.
In the case of `CC(O)CN1CCN(CC[S+]([O-])C(c2ccccc2)c2ccccc2)CC1` (stereo not drawn), the Ratio Ki in the data set filed under Rattus norvegicus [3] and in the data set listed under Rattus norvegicus [4] was over 100 throughout.
Take `Fc1ccc(C(SCCN2CCN(Cc3ccc(C(F)(F)F)cc3)CC2)c2ccc(F)cc2)cc1`: the inhibition constant (Ki) is 26.6 nM in data set [1], 15.4 µM in data set [6] and 2.02 µM in data set [2]. Besides, the Ratio Ki in the data set listed under Rattus norvegicus [3] and in the data set listed under Rattus norvegicus [4] was over 100 each time.
Turning to `CC(O)CN1CCN(C(=O)CSC(c2ccc(F)cc2)c2ccc(F)cc2)CC1` (stereo not drawn), the Ki was found to be 214 nM in data set [1] and 11.4 µM in data set [2]. In addition, the Ratio Ki in the data set listed under Rattus norvegicus [3] and in the data set filed under Rattus norvegicus [4] was over 100 in each case. The Stability entry in data set [5] is “Unstable”.
Consider `O=C(CSC(c1ccc(F)cc1)c1ccc(F)cc1)N1CCN(CCCc2ccccc2)CC1`, for which the Ki amounted to 28.6 nM in data set [1], 20.2 µM in data set [6] and 3.17 µM in data set [2]. The Ratio Ki in the data set filed under Rattus norvegicus [3] and in the data set filed under Rattus norvegicus [4] was over 100 throughout.
Turning to `c1ccc(CCCN2CCN(CCSC(c3ccccc3)c3ccccc3)CC2)cc1`, the Ratio Ki in the data set filed under Rattus norvegicus [3] and in the data set listed under Rattus norvegicus [4] was over 100 in each case.
Regarding `CC(O)CN1CCN(CC[S+]([O-])C(c2cccc(Cl)c2)c2cccc(Cl)c2)CC1` (stereo not drawn), the figures for the inhibition constant Ki in data set [1], in data set [6] and in data set [2] were 403 nM, over 50 µM and 58.9 µM, respectively. Besides, the Ratio Ki in the data set filed under Rattus norvegicus [3] and in the data set listed under Rattus norvegicus [4] was over 100 each time.
